# Data published in ChEMBL document CHEMBL3102821, “Lignans from the aerial parts of Saururus chinensis: isolation, structural characterization, and their effects on platelet aggregation” (J Nat Prod, 2014).
# Active and inactive are the calls of the source. The calls are words filed in the database; no cut-off is given here.
# Tests used:
# [1] = Antiplatelet activity against New Zealand white rabbit platelets assessed as inhibition of PAF-induced platelet aggregation preincubated at 10 uM for 2 mins before challenge […] by spectrophotometry; type: functional; settings: Oryctolagus cuniculus
# In short: (§1)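 Washed rabbit platelets: PRP made with 5 mM EDTA (final), then washed in Ca2+-free Tyrode's with 0.35% BSA, heparin and apyrase at 37 °C for 20 min. Resuspended in Tyrode's with 1 mM Ca2+ at 2.5 × 10^8/mL, stirred at 900 rpm. Sample in DMSO (0.5% final) for 2 min at 37 °C, then ADP 20 μM, AA 100 μM or PAF 10 nM. Read-out: maximal turbidimetric light-transmission rise within 4 min. Inhibition is calculated against vehicle.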
# Platelet [2] = test: Prothrombotic activity in New Zealand white rabbit platelets assessed as increase in platelet aggregation at 100 uM by spectrophotometry; type: functional, Oryctolagus cuniculus
# In short: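 Washed rabbit platelets are prepared the same way: 2.5 × 10^8/mL in Tyrode's with 1 mM Ca2+, stirred at 900 rpm at 37 °C, DMSO fixed at 0.5% final. Compound is added alone, with no agonist. Aggregation is read turbidimetrically as light transmission, with suspension set as 0% and buffer as 100%. The result is reported as % increase in aggregation.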
# [3] = Antiplatelet activity against New Zealand white rabbit platelets assessed as inhibition of PAF-induced platelet aggregation preincubated at 100 uM for 2 mins before challenge […] by spectrophotometry; type: functional; settings: Oryctolagus cuniculus
# In short: (§2)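 Resuspended in Tyrode's with 1 mM Ca2+ at 2.5 × 10^8/mL, stirred at 900 rpm. Sample in DMSO (0.5% final) for 2 min at 37 °C, then ADP 20 μM, AA 100 μM or PAF 10 nM. Read-out: maximal turbidimetric light-transmission rise within 4 min. Inhibition is calculated against vehicle.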
# [4] = Antiplatelet activity against New Zealand white rabbit platelets assessed as inhibition of arachidonic acid-induced platelet aggregation preincubated for 2 mins before challenge […] by spectrophotometry; type: functional, cell-based; settings: Oryctolagus cuniculus; in short: as §1
# [5] = Antiplatelet activity against New Zealand white rabbit platelets assessed as inhibition of arachidonic acid-induced platelet aggregation preincubated at 100 uM for 2 mins before challenge […] by spectrophotometry; type: functional; settings: Oryctolagus cuniculus; in short: as §2
# [6] = Antiplatelet activity against New Zealand white rabbit platelets assessed as inhibition of ADP-induced platelet aggregation preincubated for 2 mins before challenge […] by spectrophotometry; type: functional, cell-based; settings: Oryctolagus cuniculus; in short: as §2
# [7] = (§3) Antiplatelet activity against New Zealand white rabbit platelets assessed as inhibition of ADP-induced platelet aggregation preincubated at 100 uM for 2 mins before challenge […] by spectrophotometry; type: functional; settings: Oryctolagus cuniculus; in short: as §2
# [8] = Antiplatelet activity against New Zealand white rabbit platelets assessed as inhibition of PAF-induced platelet aggregation preincubated for 2 mins before challenge […] by spectrophotometry; type: functional, cell-based; settings: Oryctolagus cuniculus; in short: as §1
# cells = settings: Oryctolagus cuniculus, New Zealand white, Platelet, read-out: INH
# Platelet [9] = test: as §3; type: functional; settings: Oryctolagus cuniculus; in short: as §2
IC50 [6],SMILES,inhibition at 100 µM [3],inhibition at 100 µM [5],inhibition at 100 µM [7],further results
–,CCCCCCCCCCCCCCCCCCNC(=O)OCC(COP(=O)([O-])OCC[n+]1ccsc1)OC (stereo unspecified),–,–,–,inhibition at 10 µM [1]: 94.8%
–,C[C@H](Cc1cc2c(cc1O)OCO2)[C@@H](C)Cc1cc2c(cc1O)OCO2,–,–,–,Activity (Platelet [2]): 49.5%
40.3 µM,C[C@@H]1[C@@H](c2ccc3c(c2)OCO3)c2c(c(O)cc3c2OCO3)C[C@H]1C,0.6%,83.7%,84%,IC50 [4]: 71.4 µM
–,COc1ccc([C@H]2O[C@@H](c3ccc(OC)c(OC)c3)[C@@H](C)[C@H]2C)cc1OC,94.4%,19.4%,51.8%,IC50 [8]: 9.1 µM
28.1 µM,C=CCc1cc(OC)c(O[C@H](C)[C@H](OC(C)=O)c2cc(OC)c(OC)c(OC)c2)c(OC)c1,68.1%,93.5%,84.7%,IC50 [8]: 79.4 µM; IC50 [4]: 60.3 µM
–,COc1cc(C[C@H](C)[C@H](C)Cc2cc3c(cc2O)OCO3)ccc1O (relative stereo),–,–,–,Activity (Platelet [2]): 66.1%
–,COc1cc(C[C@H](C)[C@H](C)Cc2cc3c(cc2O)OCO3)c(O)cc1O (relative stereo),11.7%,90.9%,68.2%,–
–,COc1cc(O)c(C[C@H](C)[C@H](C)Cc2cc3c(cc2O)OCO3)cc1OC (relative stereo),7%,73%,71.5%,–
30 µM,COc1cc(OC)c(C[C@H](C)[C@H](C)Cc2cc3c(cc2O)OCO3)cc1O (relative stereo),26.7%,96.8%,85.2%,IC50 [4]: 29.4 µM
9.8 µM,COC1=CC(=O)C(C[C@H](C)[C@H](C)Cc2cc3c(cc2O)OCO3)=CC1=O (relative stereo),92%,98.7%,90.4%,IC50 [8]: 61.7 µM; IC50 [4]: 14 µM
–,COc1ccc([C@@H]2O[C@H](c3cc(OC)c4c(c3)OCO4)[C@@H](C)[C@@H]2C)cc1OC (relative stereo),42%,54.4%,19.1%,–
56 µM,COc1ccc([C@H]2O[C@@H](c3cc(OC)c4c(c3)OCO4)[C@H](C)[C@@H]2C)cc1OC (relative stereo),98.9%,80.3%,75.6%,IC50 [8]: 37.2 µM; IC50 [4]: 85 µM
–,COc1cc(C[C@@H](C)[C@H](C)Cc2ccc(O)c(OC)c2)ccc1O [(-)-DIHYDROGUAIARETICACID],–,–,–,Activity (Platelet [2]): 76.4%
50.6 µM,C/C=C/c1cc(OC)c2c(c1)[C@H](C)[C@@H](c1ccc3c(c1)OCO3)O2 [(-)-LICARIN B],5.3%,42.5%,86.7%,–
–,CC(=O)Oc1ccccc1C(=O)O [ASPIRIN],–,99.7%,–,–
–,COC(=O)[C@H](c1ccccc1Cl)N1CCc2sccc2C1 [CLOPIDOGREL],–,–,–,inhibition at 30 µM (cells): 80.2%
–,C/C=C/c1cc(OC)c2c(c1)[C@H](C)[C@@H](c1ccc(O)c(OC)c1)O2 [LICARIN A],–,–,–,Activity (Platelet [2]): 66.8%
–,C[C@@H]1O[C@@H](Oc2c(-c3ccc(O)c(O)c3)oc3cc(O)cc(O)c3c2=O)[C@H](O)[C@H](O)[C@H]1O [QUERCITRIN],6.8%,21.8%,83.1%,–
34.6 µM,CC(Cc1cc2c(cc1O)OCO2)C(C)C(=O)c1ccc2c(c1)OCO2 (stereo unspecified) [SAUCERNEOL G],3.9%,94.1%,90.9%,IC50 [4]: 25.9 µM
–,C[C@@H]1[C@H]2c3cc4c(cc3O[C@@]35OCOC3=CC(=O)[C@H](C[C@H]1C)[C@H]25)OCO4 [SAUCHINONE A],23.6%,28.2%,48.2%,–
–,C[C@@H]1[C@H]2c3cc4c(cc3O[C@@]35OCOC3=CC(=O)[C@H](C[C@H]1C)[C@@H]25)OCO4 [SAUCHINONE],11.8%,10.7%,–,inhibition (Platelet [9]): inactive
